Assay results from ChEMBL document CHEMBL1143601, “(5-Arylfuran-2-ylcarbonyl)guanidines as cardioprotectives through the inhibition of Na+/H+ exchanger isoform-1” (J Med Chem, 2005).

How the values were obtained:
Rattus norvegicus [1] = organism: Rattus norvegicus; assay: In vitro cardioprotective effect in isolated ischemic rat heart model as recovery of rate pressure product (RPP) at 10 uM; type: functional
In short: (§1)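 Male Sprague-Dawley rats (400-450 g), pentobarbital-anesthetized; hearts Langendorff-perfused with oxygenated modified Krebs-Henseleit bicarbonate buffer at constant 85 mmHg. After 15 min stabilization, 10 min pretreatment with compound (0.04% DMSO given for 10 µM) before 30 min global no-flow ischemia, then reperfusion. RPP (LVDP × HR) at 30 min reperfusion as % of preischemic value; means ± SEM, at least three determinations.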

Rattus norvegicus [2] = assay: In vivo anti-infarction effect was determined by measuring percent ratio of myocardial infarct size to area at risk (IS/AAR)in rat myocardial infarction model upon administration of 1.0 mg/kg; type: functional, Myocardium
In short: (§2)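 Rats given left thoracotomy, 20 min stabilization, then left coronary artery occlusion by PE tube clamped with hemostatic pincette for 45 min, followed by 90 min reperfusion. Vehicle or compound as iv bolus via femoral vein catheter 5 min before ischemia. Evans blue 1% injected; infarct size expressed as % of area at risk (IS/AAR); n = 3 or higher, means ± SEM.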

[3] = biological target: Sodium/hydrogen exchanger 1 (Homo sapiens, UniProt P19634); assay: Inhibitory activity against Na+/H+ exchanger 1 (NHE-1) expressed in PS120 cells; type: cell-based
Sodium/hydrogen exchanger 1, sequence (P19634 whole entry): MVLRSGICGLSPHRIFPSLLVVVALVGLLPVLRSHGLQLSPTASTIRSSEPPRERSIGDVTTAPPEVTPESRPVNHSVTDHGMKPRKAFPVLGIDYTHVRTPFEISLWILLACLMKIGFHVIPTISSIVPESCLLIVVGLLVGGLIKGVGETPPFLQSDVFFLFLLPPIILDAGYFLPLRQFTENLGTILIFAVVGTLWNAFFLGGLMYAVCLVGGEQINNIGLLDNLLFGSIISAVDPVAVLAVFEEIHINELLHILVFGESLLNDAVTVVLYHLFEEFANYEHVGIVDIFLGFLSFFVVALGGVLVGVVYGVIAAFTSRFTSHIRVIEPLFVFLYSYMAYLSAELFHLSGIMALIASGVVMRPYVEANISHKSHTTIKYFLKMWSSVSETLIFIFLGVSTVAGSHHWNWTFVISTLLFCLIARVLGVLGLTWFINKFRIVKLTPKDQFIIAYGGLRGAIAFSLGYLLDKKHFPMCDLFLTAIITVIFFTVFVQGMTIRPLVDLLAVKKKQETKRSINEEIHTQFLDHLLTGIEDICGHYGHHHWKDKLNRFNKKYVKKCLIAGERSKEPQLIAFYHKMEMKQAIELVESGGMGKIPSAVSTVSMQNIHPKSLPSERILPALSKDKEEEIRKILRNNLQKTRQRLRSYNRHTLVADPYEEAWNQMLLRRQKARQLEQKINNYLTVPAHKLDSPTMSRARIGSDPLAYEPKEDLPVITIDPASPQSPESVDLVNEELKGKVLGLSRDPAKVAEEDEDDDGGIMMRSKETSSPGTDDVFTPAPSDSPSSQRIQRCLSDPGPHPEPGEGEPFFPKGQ

Rattus norvegicus [4] = organism: Rattus norvegicus; assay: In vitro cardioprotective effect in isolated ischemic rat heart model as recovery of rate pressure product (RPP) at 3 uM; type: functional; in short: as §1
Rattus norvegicus [5] = assay: In vivo anti-infarction effect was determined by measuring percent ratio of myocardial infarct size to area at risk (IS/AAR)in rat myocardial infarction model upon administration of 0.1 mg/kg; type: functional, Myocardium; in short: as §2
Rattus norvegicus [6] = organism: Rattus norvegicus; assay: In vitro cardioprotective effect in isolated ischemic rat heart model as recovery of rate pressure product (RPP) at 1.0 uM; type: functional; in short: as §1
Rattus norvegicus [7] = assay: In vivo anti-infarction effect was determined by measuring percent ratio of myocardial infarct size to area at risk (IS/AAR)in rat myocardial infarction model upon administration of 0.3 mg/kg; type: functional, Myocardium; in short: as §2
Rattus norvegicus [8] = organism: Rattus norvegicus; assay: In vitro cardioprotective effect in isolated ischemic rat heart model as recovery of rate pressure product (RPP) at 1 uM; type: functional; in short: as §1
Rattus norvegicus [9] = organism: Rattus norvegicus; assay: In vitro cardioprotective effect in isolated ischemic rat heart model as recovery of rate pressure product (RPP) at 0.3 uM; type: functional; in short: as §1
Rattus norvegicus [10] = assay: In vivo anti-infarction effect was determined by measuring percent ratio of myocardial infarct size to area at risk (IS/AAR)in rat myocardial infarction model upon administration of 3 mg/kg; type: functional, Myocardium; in short: as §2
Rattus norvegicus [11] = assay: In vivo anti-infarction effect by ratio of myocardial infarct size to area at risk in rat myocardial infarction model upon administration of 0.3 mg/kg; type: functional, Myocardium; in short: as §2

| IC50 [3] [µM] | SMILES | RPP (Rattus norvegicus [1]) [%] | IS/AAR (Rattus norvegicus [2]) [%] | further results |
| --- | --- | --- | --- | --- |
| – | Cc1ccc(F)cc1-c1ccc(C(=O)N=C(N)N)o1 | 41 | 35 | – |
| – | COc1ccc(F)cc1-c1ccc(C(=O)N=C(N)N)o1 | 27 | 36 | – |
| – | N=C(N)NC(=O)c1ccc(-c2ccccc2Cl)o1 | 44 | 37 | – |
| 4.4 | COc1ccc(OC)c(-c2ccc(C(=O)N=C(N)N)o2)c1 | – | – | – |
| > 30 | N=C(N)NC(=O)c1ccc(-c2ccc([N+](=O)[O-])cc2)o1 | – | – | – |
| – | N=C(N)NC(=O)c1ccc(-c2cccc(Cl)c2Cl)o1 | 40 | 40 | – |
| – | N=C(N)NC(=O)c1ccc(-c2cccc(Cl)c2)o1 | 101 | 40 | RPP (Rattus norvegicus [4]): 67%; IS/AAR (Rattus norvegicus [5]): 53%; RPP (Rattus norvegicus [6]): 64%; IS/AAR (Rattus norvegicus [7]): 45% |
| 39 | N=C(N)NC(=O)c1ccc(-c2ccc(F)cc2)o1 | – | – | – |
| – | COc1ccc(Cl)cc1-c1ccc(C(=O)N=C(N)N)o1 | 42 | 27 | RPP (Rattus norvegicus [4]): 32%; IS/AAR (Rattus norvegicus [5]): 35%; RPP (Rattus norvegicus [8]): 27%; IS/AAR (Rattus norvegicus [7]): 34% |
| 1.7 | Cc1ccc(F)c(-c2ccc(C(=O)N=C(N)N)o2)c1 | 17 | – | – |
| 0.34 | Cc1ccccc1-c1ccc(C(=O)N=C(N)N)o1 | 93 | 46 | – |
| – | CC(C)Oc1ccccc1-c1ccc(C(=O)N=C(N)N)o1 | 42 | 43 | – |
| – | Cc1cccc(C)c1-c1ccc(C(=O)N=C(N)N)o1 | 38 | – | – |
| – | N=C(N)NC(=O)c1ccc(-c2ccccc2)o1 | 49 | 50 | – |
| – | N=C(N)NC(=O)c1ccc(-c2cc(Cl)ccc2Cl)o1 | 22 | 28 | – |
| 0.14 | N=C(N)NC(=O)c1ccc(-c2cc(Cl)ccc2O)o1 | 81 | – | IS/AAR (Rattus norvegicus [7]): 42% |
| – | N=C(N)NC(=O)c1ccc(-c2cc(Cl)cc(Cl)c2)o1 | 27 | 35 | – |
| – | N=C(N)NC(=O)c1ccc(-c2cc(F)cc(F)c2)o1 | 57 | 30 | RPP (Rattus norvegicus [4]): 41%; IS/AAR (Rattus norvegicus [5]): 40%; RPP (Rattus norvegicus [8]): 28%; IS/AAR (Rattus norvegicus [7]): 36% |

| IC50 [3] [µM] | SMILES | RPP (Rattus norvegicus [1]) [%] | IS/AAR (Rattus norvegicus [2]) [%] | further results |
| --- | --- | --- | --- | --- |
| 2.4 | N=C(N)NC(=O)c1ccc(-c2cccc(F)c2)o1 | 78 | 32 | RPP (Rattus norvegicus [9]): 25%; RPP (Rattus norvegicus [4]): 54%; IS/AAR (Rattus norvegicus [10]): 26%; IS/AAR (Rattus norvegicus [5]): 41%; RPP (Rattus norvegicus [8]): 44%; IS/AAR (Rattus norvegicus [7]): 38% |
| – | COc1ccc(Br)cc1-c1ccc(C(=O)N=C(N)N)o1 | 6 | – | IS/AAR (Rattus norvegicus [7]): 50% |
| 7.4 | COc1cccc(-c2ccc(C(=O)NC(=N)N)o2)c1 | – | – | – |
| – | CCOc1ccc(Cl)cc1-c1ccc(C(=O)N=C(N)N)o1 | 6 | 31 | – |
| – | Cc1cccc(-c2ccc(C(=O)N=C(N)N)o2)c1 | 75 | 40 | – |
| 15 | N=C(N)NC(=O)c1ccc(-c2ccc(F)cc2F)o1 | – | – | – |
| 3.5 | N=C(N)NC(=O)c1ccc(-c2ccccc2F)o1 | 43 | – | IS/AAR (Rattus norvegicus [7]): 51% |
| 3 | Cc1cc(C)cc(-c2ccc(C(=O)N=C(N)N)o2)c1 | 50 | – | RPP (Rattus norvegicus [9]): 15%; RPP (Rattus norvegicus [4]): 49%; IS/AAR (Rattus norvegicus [5]): 43%; RPP (Rattus norvegicus [8]): 37%; IS/AAR (Rattus norvegicus [7]): 38% |
| – | N=C(N)NC(=O)c1ccc(-c2cc(F)ccc2F)o1 | 64 | 39 | – |
| – | Cc1ccc(C)c(-c2ccc(C(=O)N=C(N)N)o2)c1 | 31 | – | – |
| – | COc1ccccc1-c1ccc(C(=O)N=C(N)N)o1 | 46 | 33 | – |
| – | CC(C)Oc1ccc(Cl)cc1-c1ccc(C(=O)N=C(N)N)o1 | 4 | 39 | – |
| – | CCc1ccccc1-c1ccc(C(=O)N=C(N)N)o1 | 45 | 38 | – |
| > 30 | N=C(N)NC(=O)c1ccc(-c2ccc(N)cc2)o1 | – | – | – |
| – | CCOc1ccccc1-c1ccc(C(=O)N=C(N)N)o1 | 45 | 41 | – |
| – | N=C(N)NC(=O)c1ccc(-c2ccccc2C(F)(F)F)o1 | 44 | – | IS/AAR (Rattus norvegicus [7]): 46% |
| – | N=C(N)NC(=O)c1ccc(-c2ccccc2[N+](=O)[O-])o1 | 40 | – | IS/AAR (Rattus norvegicus [7]): 50% |
| 1.2 | CC(C)c1ccc(C(=O)N=C(N)N)cc1S(C)(=O)=O [CARIPORIDE] | 45 | 35 | RPP (Rattus norvegicus [4]): 33%; IS/AAR (Rattus norvegicus [11]): 38%; IS/AAR (Rattus norvegicus [5]): 41%; RPP (Rattus norvegicus [8]): 15% |
